From ChEMBL document CHEMBL1135391, “Anti-Helicobacter pylori agents. 5. 2-(Substituted guanidino)-4-arylthiazoles and aryloxazole analogues” (2002)
Values after ≈ are worked out from the molar mass of the structure shown.

Columns and labels:
[1] = tested on: Helicobacter pylori; assay: Minimum inhibitory concentration required to inhibit macroscopic colonial growth of Helicobacter pylori;ranges from (0.003-0.025); type: functional
Summary of the method: (§1)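 Agar dilution against 10 H. pylori strains (8001, 8003, 8004, 8007, 8008, 8009, 8011, 9005, FP1530, FP1532). Strains precultured 3 days at 37 °C on Brucella agar with 3% horse serum and 2% starch, then adjusted to McFarland No. 1. A 10²-fold dilution was spotted onto Brucella agar with 7% lysed horse blood and 2-fold drug dilutions. Plates incubated 3 days at 37 °C under 10% CO2. MIC is the lowest concentration preventing visible colonies; mean and range span the 10 strains.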

[2] = species on record: Cavia porcellus; assay: Inhibition of histamine-stimulated chronotropic response in isolated guinea pig right atrium at 1*10e-4 g/mL; type: functional, Cardiac atrium
[3] = tested on: Helicobacter pylori; assay: Minimum inhibitory concentration required to inhibit macroscopic colonial growth of Helicobacter pylori; ranges from (0.2-3.13); type: functional; summary of the method: as §1
[4] = tested on: Rattus norvegicus; assay: Inhibition of histamine-stimulated gastric acid secretion in lumen-perfused stomach of anesthetized rats after 1 mg/kg iv administration; type: functional
Summary of the method: (§2)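 Male Sprague-Dawley rats, about 250 g, fasted 24 h and anesthetized with urethane 1.25 g/kg ip. Stomach lumen perfused with saline, perfusate titrated with 25 mM NaOH. Acid secretion was driven by iv histamine infusion at 3 mg/kg/h. At plateau, compound 1 mg/kg iv. Read-out is maximal inhibition of acid output, n = 2.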

[5] = species on record: Cavia porcellus; assay: Inhibition of histamine-stimulated chronotropic response in isolated guinea pig right atrium at 1*10e-6 g/mL; type: functional, Cardiac atrium
Summary of the method: (§3)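 Guinea pig atrial strip in Thyrode solution at 30 °C, gassed with 95% O2-5% CO2, initial tension 0.3-0.6 g. Beating rate recorded. Histamine hydrochloride 1 × 10⁻⁶ g/mL was given first. After washout, test compound at 1 × 10⁻⁶ g/mL was added 30 min later. Percent inhibition compares histamine-induced rate increases before and 30 min after compound.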

[6] = tested on: Helicobacter pylori; assay: Minimum inhibitory concentration required to inhibit macroscopic colonial growth of Helicobacter pylori; ranges from(1.56-25); type: functional; summary of the method: as §1
[7] = tested on: Helicobacter pylori; assay: Minimum inhibitory concentration required to inhibit macroscopic colonial growth of Helicobacter pylori; ranges from ([…]-6.25); type: functional; summary of the method: as §1
[8] = tested on: Helicobacter pylori; assay: Minimum inhibitory concentration required to inhibit macroscopic colonial growth of Helicobacter pylori; ranges from (0.2-1.56); type: functional; summary of the method: as §1
[9] = species on record: Cavia porcellus; assay: Inhibition of histamine-stimulated chronotropic response in isolated guinea pig right atrium; type: functional, Cardiac atrium; summary of the method: as §3
[10] = tested on: Rattus norvegicus; assay: Inhibition of histamine-stimulated gastric acid secretion in lumen-perfused stomach of anesthetized rats; type: functional; summary of the method: as §2
[11] = tested on: Helicobacter pylori; assay: Minimum inhibitory concentration required to inhibit macroscopic colonial growth of Helicobacter pylori; type: functional; summary of the method: as §1
[12] = tested on: Helicobacter pylori; assay: Minimum inhibitory concentration required to inhibit macroscopic colonial growth of Helicobacter pylori; ranges from (0.025-0.1); type: functional; summary of the method: as §1
[13] = tested on: Helicobacter pylori; assay: Minimum inhibitory concentration required to inhibit macroscopic colonial growth of Helicobacter pylori; ranges from (3.13-6.25); type: functional; summary of the method: as §1
[14] = tested on: Helicobacter pylori; assay: Minimum inhibitory concentration required to inhibit macroscopic colonial growth of Helicobacter pylori; ranges from (3.13-12.5); type: functional; summary of the method: as §1
[15] = tested on: Helicobacter pylori; assay: Minimum inhibitory concentration required to inhibit macroscopic colonial growth of Helicobacter pylori; ranges from (0.78-6.25); type: functional; summary of the method: as §1
[16] = tested on: Helicobacter pylori; assay: Minimum inhibitory concentration required to inhibit macroscopic colonial growth of Helicobacter pylori; ranges from (6.25-25); type: functional; summary of the method: as §1
[17] = tested on: Helicobacter pylori; assay: Minimum inhibitory concentration required to inhibit macroscopic colonial growth of Helicobacter pylori ranges from (6.25-12.5); type: functional; summary of the method: as §1
[18] = tested on: Helicobacter pylori; assay: Minimum inhibitory concentration required to inhibit macroscopic colonial growth of Helicobacter pylori; ranges from (1.56-12.5); type: functional; summary of the method: as §1
[19] = tested on: Helicobacter pylori; assay: Minimum inhibitory concentration required to inhibit macroscopic colonial growth of Helicobacter pylori; ranges from (0.39-6.25); type: functional; summary of the method: as §1
[20] = tested on: Helicobacter pylori; assay: Minimum inhibitory concentration required to inhibit macroscopic colonial growth of Helicobacter pylori; ranges from (0.78-1.56); type: functional; summary of the method: as §1
[21] = tested on: Helicobacter pylori; assay: Minimum inhibitory concentration required to inhibit macroscopic colonial growth of Helicobacter pylori;ranges from (0.10-0.78); type: functional; summary of the method: as §1
[22] = tested on: Helicobacter pylori; assay: Minimum inhibitory concentration required to inhibit macroscopic colonial growth of Helicobacter pylori; ranges from (0.05-0.2); type: functional; summary of the method: as §1
[23] = tested on: Helicobacter pylori; assay: Minimum inhibitory concentration required to inhibit macroscopic colonial growth of Helicobacter pylori; ranges from (0.00625-0.1); type: functional; summary of the method: as §1
[24] = tested on: Helicobacter pylori; assay: microbe, parasite or virus in culture
[25] = tested on: Helicobacter pylori; assay: Minimum inhibitory concentration required to inhibit macroscopic colonial growth of Helicobacter pylori; ranges from (3.13-[…]); type: functional; summary of the method: as §1
[26] = tested on: Helicobacter pylori; assay: Minimum inhibitory concentration required to inhibit macroscopic colonial growth of Helicobacter pylori; ranges from (0.2-0.78); type: functional; summary of the method: as §1
[27] = tested on: Helicobacter pylori; assay: Minimum inhibitory concentration required to inhibit macroscopic colonial growth of Helicobacter pylori; ranges from (0.0125-0.1); type: functional; summary of the method: as §1
[28] = tested on: Helicobacter pylori; assay: Minimum inhibitory concentration required to inhibit macroscopic colonial growth of Helicobacter pylori; ranges from (0.1-0.78); type: functional; summary of the method: as §1
[29] = tested on: Helicobacter pylori; assay: Minimum inhibitory concentration required to inhibit macroscopic colonial growth of Helicobacter pylori; ranges from (0.025-0.39); type: functional; summary of the method: as §1

COc1ccccc1CC/N=C(\N)Nc1nc(-c2ccc(CNC(C)=O)s2)cs1
MIC [1]: 0.0065 µg/mL (≈ 0.0151 µM)
Inhibition [2]: <10%

COc1ccccc1CC/N=C(\N)Nc1nc(-c2ncc(CNC(C)=O)o2)cs1
MIC [3]: 1.1 µg/mL (≈ 2.65 µM)
inhibition in vivo at 1 mg/kg [4]: 50%
Inhibition [5]: 37%

Cc1ncc([N+](=O)[O-])n1CCO [METRONIDAZOLE]
MIC [6]: 5.4 µg/mL (≈ 31.6 µM)

CCCC/N=C(\N)Nc1nc(-c2cccc(CNC(C)=O)n2)co1
MIC [7]: 3.9 µg/mL (≈ 11.8 µM)
inhibition in vivo at 1 mg/kg [4]: 92%
Inhibition [5]: 81%

CCCC/N=C(\N)Nc1nc(-c2csc(CNC(C)=O)n2)cs1
MIC [8]: 0.52 µg/mL (≈ 1.48 µM)
inhibition in vivo at 1 mg/kg [4]: 50%
Inhibition [5]: 85%

CNC(=C[N+](=O)[O-])NCCSCc1ccc(CN(C)C)o1 [RANITIDINE]
Inhibition [9]: 44%
Inhibition [10]: 72%
MIC [11]: > 1600 µg/mL

COc1ccccc1CC/N=C(\N)Nc1nc(-c2cccc(CNC(C)=O)n2)cs1
MIC [12]: 0.037 µg/mL (≈ 0.0872 µM)
inhibition in vivo at 1 mg/kg [4]: 65%
Inhibition [5]: 78%

CCCC/N=C(\N)Nc1nc(-c2ccnc(CNC(C)=O)n2)cs1
MIC [13]: 4.1 µg/mL (≈ 11.8 µM)
Inhibition [5]: <10%

CCCC/N=C(\N)Nc1nc(-c2nc(CNC(C)=O)no2)cs1
MIC [14]: 10.9 µg/mL (≈ 32.3 µM)
Inhibition [5]: <10%

CCC/N=C(\N)Nc1nc(-c2cccc(CNC(C)=O)n2)cs1
MIC [15]: 2.9 µg/mL (≈ 8.72 µM)

CC(=O)NCc1cccc(-c2csc(NC(=N)NCC(F)(F)F)n2)n1
MIC [16]: 13.4 µg/mL (≈ 36 µM)

COc1ccccc1CC/N=C(\N)Nc1nc(-c2c[nH]c(CNC(C)=O)n2)cs1
MIC [17]: 10.2 µg/mL (≈ 24.7 µM)

CC(=O)NCC/N=C(\N)Nc1nc(-c2cccc(CNC(C)=O)n2)cs1
MIC [16]: 11.5 µg/mL (≈ 30.6 µM)

CC/N=C(\N)Nc1nc(-c2cccc(CNC(C)=O)n2)cs1
MIC [18]: 4.7 µg/mL (≈ 14.8 µM)

CCCC/N=C(\N)Nc1nc(-c2cccc(CNC(C)=O)c2)co1
MIC [19]: 1.92 µg/mL (≈ 5.83 µM)
inhibition in vivo at 1 mg/kg [4]: 60%
Inhibition [5]: 93%

CSCC/N=C(\N)Nc1nc(-c2cccc(CNC(C)=O)n2)cs1
MIC [20]: 1.1 µg/mL (≈ 3.02 µM)

CC[C@H]1OC(=O)[C@H](C)[C@@H](O[C@H]2C[C@@](C)(OC)[C@@H](O)[C@H](C)O2)[C@H](C)[C@@H](O[C@@H]2O[C@H](C)C[C@H](N(C)C)[C@H]2O)[C@](C)(OC)C[C@@H](C)C(=O)[C@H](C)[C@@H](O)[C@]1(C)O [CLARITHROMYCIN]
MIC [11]: 0.057 µg/mL (≈ 0.0762 µM)

COCC/N=C(\N)Nc1nc(-c2cccc(CNC(C)=O)n2)cs1
MIC [14]: 6.7 µg/mL (≈ 19.2 µM)

COc1ccccc1CC/N=C(\N)Nc1nc(-c2cccc(CNC(C)=O)c2)co1
MIC [21]: 0.3 µg/mL (≈ 0.736 µM)
inhibition in vivo at 1 mg/kg [4]: 40%
Inhibition [5]: 65%

CCCC/N=C(\N)Nc1nc(-c2ccc(CNC(C)=O)o2)co1
inhibition in vivo at 1 mg/kg [4]: 51%
MIC [16]: 19.3 µg/mL (≈ 60.4 µM)
Inhibition [5]: 82%

COc1ccccc1CC/N=C(\N)Nc1nc(-c2cc(CNC(C)=O)on2)cs1
MIC [13]: 4.4 µg/mL (≈ 10.6 µM)
Inhibition [5]: <10%

CC(=O)NCc1cccc(-c2csc(N/C(N)=N/CCC(C)C)n2)n1
MIC [22]: 0.1 µg/mL (≈ 0.277 µM)
inhibition in vivo at 1 mg/kg [4]: 86%
Inhibition [5]: 80%

CCCC/N=C(\N)Nc1nc(-c2cccc(CNC(C)=O)n2)cs1
MIC [8]: 0.59 µg/mL (≈ 1.7 µM)
inhibition in vivo at 1 mg/kg [4]: 76%
Inhibition [5]: 100%

CC1(C)S[C@@H]2[C@H](NC(=O)[C@H](N)c3ccc(O)cc3)C(=O)N2[C@H]1C(=O)O [AMOXICILLIN]
MIC [23]: 0.021 µg/mL (≈ 0.0575 µM)

CN/C(=N\CCSCc1nc[nH]c1C)NC#N [CIMETIDINE]
MIC [24]: 1130 µg/mL (≈ 4480 µM)
inhibition in vivo at 1 mg/kg [4]: 53%
Inhibition [5]: 43%

C/N=C(\N)Nc1nc(-c2cccc(CNC(C)=O)n2)cs1
MIC [25]: 5.1 µg/mL (≈ 16.8 µM)

COc1ccc(CC/N=C(\N)Nc2nc(-c3cccc(CNC(C)=O)n3)cs2)cc1
MIC [26]: 0.42 µg/mL (≈ 0.989 µM)
inhibition in vivo at 1 mg/kg [4]: 18%
Inhibition [5]: 24%

COc1ccccc1CC/N=C(\N)Nc1nc(-c2csc(CNC(C)=O)n2)cs1
MIC [27]: 0.043 µg/mL (≈ 0.0999 µM)
inhibition in vivo at 1 mg/kg [4]: 23%
Inhibition [5]: 30%

BISMUTH SUBCITRATE
MIC [11]: 18 µg/mL

CC(=O)NCc1cccc(-c2csc(N/C(N)=N/CCN(C)C)n2)n1
MIC [11]: > 100 µg/mL

CC(=O)NCc1cccc(-c2csc(NC(=N)NCCc3ccccc3)n2)n1
MIC [22]: 0.1 µg/mL (≈ 0.253 µM)
Inhibition [4]: 50%
Inhibition [5]: 71%

CCCC/N=C(\N)Nc1nc(-c2ccc(CNC(C)=O)s2)cs1
MIC [28]: 0.32 µg/mL (≈ 0.91 µM)
Inhibition [2]: <10%

COc1cccc(CC/N=C(\N)Nc2nc(-c3cccc(CNC(C)=O)n3)cs2)c1
MIC [29]: 0.14 µg/mL (≈ 0.33 µM)
inhibition in vivo at 1 mg/kg [4]: 68%
Inhibition [5]: 83%
